{"data": "Results pooled from the literature", "target": "D(2) dopamine receptor (DRD2, Homo sapiens, UniProt P14416)"}
{"SMILES": "O=C(c1ccccc1Cl)N1CCN(CCNc2cc(=O)oc3ccccc23)CC1", "effect on": "enzyme activity", "mode": "inhibitor", "concentration": "10 µM", "quantity": "inhibition", "result": "31.2%"}
{"SMILES": "O=C(NCc1ncc(C(F)(F)F)cc1Cl)c1ccc2c(c1)C1(CCS(=O)(=O)CC1)[C@@H](C1CC1)N2S(=O)(=O)c1ccc(F)cc1", "effect on": "ligand displacement", "concentration": "10 µM", "quantity": "inhibition", "result": "-8.4%"}
{"SMILES": "COc1ccc2c(c1)CN(CCCN1CCN(c3ccccc3OC)CC1)C2=O", "effect on": "ligand displacement", "method": "radioligand", "concentration": "10 µM", "quantity": "inhibition", "result": "82.1%"}
{"SMILES": "O=c1nc(-c2ccccn2)sc2ccccc12", "effect on": "ligand displacement", "concentration": "10 µM", "quantity": "inhibition", "result": "22.9%"}
{"SMILES": "Cc1ccc(OC[C@@H]2CN(CCN3CCc4ccccc43)CCO2)cn1", "effect on": "ligand displacement", "method": "radioligand", "concentration": "10 µM", "quantity": "inhibition", "result": "18.8%"}
{"SMILES": "CNc1nc2cc(OCCCCN3CCN(c4cccc5ccc(C)nc45)CC3)ccc2s1", "effect on": "β-arrestin recruitment", "mode": "agonist", "cell line": "HTLA", "quantity": "Emax", "result": "< 20%"}
{"SMILES": "CN1CCN(C(=O)C(C)(C)c2ccc(C(=O)Nc3cn4cc(-c5cc(C(C)(C)C)cc(C(C)(C)C)c5)ccc4n3)cc2)CC1", "effect on": "ligand displacement", "concentration": "10 µM", "quantity": "inhibition", "result": "57.5%"}
{"SMILES": "COc1cccc(OC[C@@H]2CN(CCN3CCc4ccccc43)CCO2)c1", "effect on": "ligand displacement", "method": "radioligand", "concentration": "10 µM", "quantity": "inhibition", "result": "36.5%"}
{"SMILES": "Cc1cc(C)cc(NC(=O)CN2CCN(C(=O)c3ccco3)CC2)c1", "effect on": "enzyme activity", "mode": "inhibitor", "concentration": "10 µM", "quantity": "inhibition", "result": "8.3%"}
{"SMILES": "CCS(=O)(=O)c1cc2cc(C[C@](O)(CC(C)(C)c3ccc(F)cc3C(N)=O)C(F)(F)F)[nH]c2cn1", "effect on": "ligand displacement", "concentration": "10 µM", "quantity": "inhibition", "result": "-12.2%"}
{"SMILES": "Cc1nc2cc(OCCCCN3CCN(c4cccc5c4OCCO5)CC3)ccc2s1", "effect on": "β-arrestin recruitment", "mode": "agonist", "cell line": "HTLA", "quantity": "Emax", "result": "35%"}
{"SMILES": "CCC(=NO)C(C)=Cc1ccc(F)c(C)c1", "effect on": "ligand displacement", "concentration": "10 µM", "quantity": "inhibition", "result": "-6.57%"}
{"SMILES": "Clc1cncc(OC[C@@H]2CN(CCN3CCc4ccccc43)CCO2)c1", "effect on": "ligand displacement", "method": "radioligand", "concentration": "10 µM", "quantity": "inhibition", "result": "60%"}
{"SMILES": "CCc1ccc(N2CCN(CC(O)COc3ccc(C(C)=O)cc3OC)CC2)cc1 (stereo not shown)", "effect on": "enzyme activity", "mode": "inhibitor", "concentration": "10 µM", "quantity": "inhibition", "result": "11.2%"}
{"SMILES": "O=C1c2ccccc2CCN1CCCCN1CCN(c2cccc(Cl)c2Cl)CC1", "effect on": "ligand displacement", "method": "radioligand", "concentration": "10 µM", "quantity": "inhibition", "result": "99.3%"}
{"SMILES": "COc1ccc(N2CCN(CC(O)COc3ccc(C(C)=O)cc3OC)CC2)cc1 (stereo not shown)", "effect on": "enzyme activity", "mode": "inhibitor", "concentration": "10 µM", "quantity": "inhibition", "result": "27.4%"}
{"SMILES": "O=C(CCCN1CCC(O)(c2ccc(Br)cc2)CC1)c1ccc(F)cc1", "effect on": "binding", "quantity": "kon", "result": "2.67e+06 M⁻¹ s⁻¹"}
{"SMILES": "Cc1[nH]n(-c2ccc([N+](=O)[O-])cc2)c(=O)c1C=NCCN1CCN(C(=O)c2cccc(F)c2)CC1", "effect on": "enzyme activity", "mode": "inhibitor", "concentration": "10 µM", "quantity": "inhibition", "result": "20.6%"}
{"SMILES": "CCOc1cc(N2C3COCC2CN(C(=O)[C@H]2C[C@H](O)CN2c2ccc(Cl)cc2)C3)ccc1Cl", "effect on": "cell-free assay", "concentration": "10 µM", "quantity": "inhibition", "result": "7.26%"}
{"SMILES": "FC(F)(F)c1cccc(-c2ccc(CNCCCN3CCOCC3)o2)c1", "effect on": "enzyme activity", "mode": "inhibitor", "concentration": "10 µM", "quantity": "inhibition", "result": "48.3%"}
{"SMILES": "O=C(CN1CCO[C@@H](COc2ccccn2)C1)N1CCc2ccccc21", "effect on": "ligand displacement", "method": "radioligand", "concentration": "10 µM", "quantity": "inhibition", "result": "-15.6%"}
{"SMILES": "C[C@H](c1ccnc(Nc2nc3ccc(-c4cc(N(C)C)ncn4)cc3[nH]2)c1)N1CCN(C(=O)CC(F)(F)F)CC1", "effect on": "ligand displacement", "concentration": "10 µM", "quantity": "inhibition", "result": "5.66%"}
{"SMILES": "NS(=O)(=O)c1ccc(CCNCc2ccc(OCc3cccs3)cc2)cc1", "effect on": "enzyme activity", "mode": "inhibitor", "concentration": "10 µM", "quantity": "inhibition", "result": "23.9%"}
{"SMILES": "Cc1cc(NC(=O)c2cccc(S(F)(F)(F)(F)F)c2)cc(-n2ccn3nc(-c4cccnc4)cc23)c1", "effect on": "ligand displacement", "method": "radioligand", "concentration": "10 µM", "quantity": "inhibition", "result": "12.3%"}
{"SMILES": "c1cncc(OC[C@@H]2CN(CCN3CCc4ccccc43)CCO2)c1", "effect on": "ligand displacement", "method": "radioligand", "concentration": "10 µM", "quantity": "inhibition", "result": "20.9%"}
